Compound activity deposited in PubChem BioAssay by several laboratories.
ABCB6 inh MLPCN: ABCB6 transporter inhibitors, primary screen, K562-ABCB6 cells, flow cytometry, MLPCN library; ATP-binding cassette sub-family B member 6 (Homo sapiens), Q9NP58; K562-ABCB6 porphyrin accumulation, 1 h; stronger effect = lower value; fluorescence ratio to DMSO, % at 10 µM; actives 0.19% (n = 360,000); AID 602162, 2011;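 active = fluorescence ratio to DMSO below 75%, the collection mean minus 3 SD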;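 also: signal is porphyrin accumulated inside mitochondria; 100% equals median channel fluorescence of DMSO control wells; lower ratio means ABCB6 inhibition with less porphyrin fluorescence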
Target sequence (Q9NP58 whole entry, looked up): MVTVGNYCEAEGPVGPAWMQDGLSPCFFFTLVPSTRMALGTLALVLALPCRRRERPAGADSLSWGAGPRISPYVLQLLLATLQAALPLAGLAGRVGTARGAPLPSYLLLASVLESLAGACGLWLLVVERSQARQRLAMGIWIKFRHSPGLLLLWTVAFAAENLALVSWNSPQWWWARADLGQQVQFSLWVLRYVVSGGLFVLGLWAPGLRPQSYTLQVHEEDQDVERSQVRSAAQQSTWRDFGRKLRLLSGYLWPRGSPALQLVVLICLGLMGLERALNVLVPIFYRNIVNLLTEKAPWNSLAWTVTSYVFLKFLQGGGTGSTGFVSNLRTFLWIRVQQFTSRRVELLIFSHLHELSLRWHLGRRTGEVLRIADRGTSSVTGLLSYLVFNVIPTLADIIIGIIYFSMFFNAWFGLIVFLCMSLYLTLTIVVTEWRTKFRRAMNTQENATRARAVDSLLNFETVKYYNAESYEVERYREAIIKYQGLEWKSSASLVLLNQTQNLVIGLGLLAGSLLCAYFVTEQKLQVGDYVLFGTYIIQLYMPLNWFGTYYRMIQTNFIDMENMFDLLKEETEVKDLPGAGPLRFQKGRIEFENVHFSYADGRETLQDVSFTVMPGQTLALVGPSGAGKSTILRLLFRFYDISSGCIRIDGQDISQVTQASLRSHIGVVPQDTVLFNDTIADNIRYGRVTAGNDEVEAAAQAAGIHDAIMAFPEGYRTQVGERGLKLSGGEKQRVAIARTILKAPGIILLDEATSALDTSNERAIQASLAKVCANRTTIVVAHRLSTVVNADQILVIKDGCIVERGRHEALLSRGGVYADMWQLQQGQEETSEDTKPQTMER
Dynein cargo inh: inhibitors of GR-EGFP nuclear translocation, primary screen, dynein cargo transport inhibitor project, imaging, high-content, 3617.4 mouse cells; z-score, hits read low; test concentration mostly 20 µM; stimulated with dexamethasone, 1 µM; stronger effect = lower value; actives 0.47% (n = 220,000);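 active = plate z-score of nuclear minus cytoplasmic receptor signal below a set negative limit, without overly bright fluorescence or cell loss, cut at about -3.5 in these data, passing the limit was not always enough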;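 also: z-score of nuclear minus cytoplasmic ring GR-EGFP intensity difference per well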
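Also added – dexamethasone, 1.0 µM final · Buffer or medium – tet-free, stripped-serum medium · Schedule – induction 48 h, compound 1 h, agonist 30 min · Detection – formaldehyde fixation, Hoechst nuclear stain, 10x automated fluorescence imaging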
KCC2 mod: KCC2 cotransporter modulators, thallium flux, primary screen, cell-based, HEK293 KCC2, FluoZin-2 fluorescence, MLSMR. Solute carrier family 12 member 5 (Homo sapiens), Q9H2X9. KCC2 cells, thallium flux FluoZin-2 fluorescence. B-score of Tl+ flux slope (higher = more flux/activation; lower = inhibition) at 10 µM. actives 2.2% (n = 190,000). AID 1456, 2008;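 active = thallium flux slope and its plate-corrected score both differing from the plate sample mean at a set confidence after two filtering rounds, in either direction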;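 also: slope of fluorescence scaled to starting intensity during 10 to 20 s after thallium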
V-ATPase pHluor: regulators of yeast V-ATPase proton pumping, primary screen, pHLuorin cytosolic pH fluorescence. S. cerevisiae. response, % at 10 µM. actives 0.37% (n = 350,000); in the data active = response mostly above about 7.3%, no sharp cut-off; inactive = mostly below about 5.4%; also: actives read high
p-CIP stab down: p/CIP-EGFP fusion destabilizers, primary screen, fluorescence, F442A cells. Q05BA5. 16 h. decrease of EGFP signal, % at 10 µM. actives 0.01% (n = 290,000);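 active = EGFP signal decrease of at least 30% at 10 µM or well 3 SD below plate mean, unless failing retest; inactive = the rest, including hits failing retest or dose response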
* hit, by the source's call; x = not tested or not shown. The sample as a whole holds a higher share of hits than the screen did.

SMILES	ABCB6 inh MLPCN	Dynein cargo inh	KCC2 mod	V-ATPase pHluor	p-CIP stab down
C[C@@H]1CN([C@H](C)CO)C(=O)c2cc(Br)cnc2O[C@@H]1CN(C)C(=O)c1ccccc1	105.0	x	x	1.0	x
O=C(C1CCCCC1)N1C[C@H](n2cc(C3CC3)nn2)[C@@H](O)C[C@@H]1c1ccc(Cl)cc1	102.0	x	x	1.7	x
Fc1cccc2sc(Nc3nc4cc5c(cc4s3)OCCO5)nc12	90.0	-0.292	10.6*	-2.5	11.6
Cc1ccccc1C(=O)NNC(=O)C(=O)Nc1cccc(Cl)c1C	85.0	-0.0604	45.5*	-1.7	-15.1
CCCN(CCC)CCNC(=S)Nc1ccc2nc3n(c(=O)c2c1)CCCCC3	96.0	-0.501	x	1.1	-10.5
CCOC(=O)c1ccc(S(=O)(=O)N2CCN(C3CC(=O)N(c4ccc(OC)cc4)C3=O)CC2)cc1 (stereo not drawn)	100.0	x	x	-4.8	x
Cc1n[nH]c(=S)n1-c1ccccc1	104.0	0.58	-0.566	-1.3	5.2
Cc1ccc(S(=O)(=O)/N=C2/C=C(Sc3ncn[nH]3)C(=O)c3ccccc32)cc1	105.0	-3.68*	-0.946	-10.4	-14.5
COc1ccc(CNC(=O)[C@@H](NC(=O)C2CCN(S(=O)(=O)c3ccccc3)CC2)C(C)C)cc1	105.0	x	x	-0.4	0.9
COCCNC(=O)c1ccc(Cl)c(S(=O)(=O)Nc2cccc(C)c2C)c1	100.0	x	x	-2.9	-6.8
COc1ccc(CNC(=O)c2cccc(NC3=NC4CS(=O)(=O)CC4S3)c2)cc1 (stereo not drawn)	101.0	x	x	18.7*	2.7
O=C(/C=C/c1cccc([N+](=O)[O-])c1)c1ccc([N+](=O)[O-])o1	105.0	x	x	177.2*	x
COC(=O)c1sc(-c2ccccc2)cc1NC(=O)c1ccc(F)cc1	94.0	1.59	1.5	-2.0	-3.7
Cc1ccc(C)c(NC(=S)NNC(=O)c2csc(C(C)C)c2)c1	90.0	1.63	13.5*	3.9	-6.8
COc1ccc(N2CCN(C(=O)[C@H](Cc3c[nH]c4ccccc34)NC(C)=O)CC2)cc1	99.0	0.00974	-0.000106	0.1	-9.9
Cc1cc(C(=O)Nc2cccc3cccnc23)ccc1[N+](=O)[O-]	104.0	1.16	0.637	-0.5	1.0
CCOc1ccccc1N1CCN(C(=S)NC(=O)C23CC4CC(CC(C4)C2)C3)CC1	95.0	0.186	4.75*	0.7	7.5
CCC(C)Sc1nnc(NS(=O)(=O)Cc2ccccc2)s1 (stereo not drawn)	101.0	x	x	7.8	-5.6
COc1ccccc1C(CNC(=O)C(CCSC)NC(=O)c1ccccc1Cl)N1CCCC1 (stereo not drawn)	106.0	x	x	4.6	x
CC(C)C[C@H]1CN=C(Nc2ccccc2)N1CC1CCCCCC1	96.0	x	x	-7.0	x
Cc1ccc(-c2nc(Nc3cccc(C)c3)sc2CC(=O)O)cc1	105.0	-0.742	-4.19*	0.6	-44.7
Cc1ccc(CNC(=O)CSc2c3c(nc4ccc(Cl)cc24)CCCC3)o1	91.0	-0.439	4.79*	-3.3	-4.1
CCOc1ccc(CN(C)c2nc(-c3cccnc3)nc3ccccc23)cc1OC	93.0	x	x	15.7*	-18.5
COc1ccccc1C(=O)OCC(=O)NC1CCCC1	397.0	x	x	258.9*	-9.9
O=C(NC(=S)Nc1ccccc1)c1cc(-c2ccccc2)nc2ccccc12	90.0	0.403	17.9*	-3.1	-18.0
SMILES	ABCB6 inh MLPCN	Dynein cargo inh	KCC2 mod	V-ATPase pHluor	p-CIP stab down
Nc1c(N(Cc2ccco2)C(=O)c2ccccc2F)c(=O)[nH]c(=O)n1Cc1ccccc1	102.0	x	x	1.2	x
C(=C\c1ccco1)/C1=NN(c2ccccc2)C(c2ccco2)C1 (stereo not drawn)	305.0	-0.221	-0.601	-6.0	-12.7
O=C(Cc1ccccc1F)Nc1cccc(S(=O)(=O)N2CCCCC2)c1	92.0	x	x	1.7	x
Oc1c(Cl)cc(Cl)cc1Sc1cc(Cl)cc(Cl)c1O	x	3.07	37.1*	x	-8.6
COc1cc(NC(=O)C(=O)NNC(=O)C2CCCCC2)c(OC)cc1Cl	104.0	-0.629	51*	3.1	-17.7
Cc1sc2nc(C3CC3)nc(SCC(=O)N3CC(=O)Nc4ccccc43)c2c1C	95.0	0.561	12.2*	1.0	-3.8
CN(C)CCCN1C(=O)c2oc3ccccc3c(=O)c2C1c1cccs1 (stereo not drawn)	91.0	-0.742	7.34*	0.4	-12.8
CC1Oc2ccccc2N(CC(=O)N2CCCC2)C1=O (stereo not drawn)	102.0	x	x	14.4*	-1.8
Cc1ccc(C)c(NC(=O)CN(C)C(=O)[C@@H](NC(N)=O)C(C)C)c1	93.0	0.284	0.835	-2.2	17.3
Cc1cc(Nc2ccccc2)n(-c2nc3ccccc3[nH]2)n1	91.0	0.919	3.33*	3.9	1.2
Cc1[nH]c2ccccc2c1C(=O)CSc1n[nH]c(N)n1	95.0	0.532	-0.445	13.1*	4.3
Cn1cccc1CC(=O)N/N=C\c1c2ccccc2cc2ccccc12	73.0*	0.323	x	0.6	-2.5
COc1ccc(-c2csc(/C(C#N)=C/Nc3cc4oc5ccccc5c4cc3OC)n2)cc1	97.0	-0.787	0.906	-4.1	-7.3
CCOC(=O)Cc1csc(NC(=S)NC(=O)C(C)(C)C)n1	98.0	0.419	15.5*	-3.1	-6.8
CN(C(=O)COC(=O)c1ccc2c(c1)OCO2)C1CCS(=O)(=O)C1 (stereo not drawn)	96.0	1.72	0.479	23.4*	-20.3
S=c1[nH]nc(-c2ccncc2)n1/N=C/C=C/c1ccccc1	98.0	0.0519	-0.231	0.6	-18.7
CCOC(=O)c1c(C)[nH]c(C(=O)OCc2csc(CC(=O)Nc3ccccc3C)n2)c1C	102.0	x	x	-7.9	x
COC(=O)c1cc(S(=O)(=O)n2nc(C)c(Br)c2C)c(Cl)cc1Cl	99.0	-2.13	0.125	-0.7	7.1
Nc1nc2c(s1)COc1ccccc1-2	108.0	-0.523	0.277	2.2	-10.6
CC(C)(C=O)C1=CC(=O)c2ccccc2C1=O	100.0	-3.6*	-2.37	15.6*	1.8
O=C(N/N=C1\CCCc2ccccc21)c1ccc([N+](=O)[O-])cc1	101.0	-1.53	3.1*	2.7	-1.2
CC(C)CCN(N=O)[C@@H](Cc1ccccc1)CN(N=O)[C@@H](Cc1ccccc1)CN(C)N=O	96.0	-0.305	-4.12*	-5.4	-9.3
Cc1cccc2sc(NNC(=O)c3ccc(S(=O)(=O)N4CCCC(C)C4)cc3)nc12 (stereo not drawn)	89.0	0.788	-0.161	10.2*	5.7
Nc1cccc(C#Cc2ccc3c(c2)C(=O)/C(=C/c2ccsc2)O3)c1	100.0	x	x	-2.2	x
Cc1ccc(S(=O)(=O)ON2C(=O)c3ccccc3C2=O)c(C)c1	103.0	-4.81*	-0.129	8.1*	8.7
CCOC(=O)C(=O)c1csc(NC(=O)CCSc2ccc(C)cc2)n1	102.0	1.55	0.122	-1.9	2.1
CCOc1ccc2nc(N3C(=O)/C(=C/c4ccccc4)NC3=S)sc2c1	113.0	-0.433	61.6*	-0.9	-2.4
Fc1cccc2sc(Nc3nc4cc5c(cc4s3)OCO5)nc12	99.0	-0.279	22.7*	-0.5	-1.2
COC(=O)C1=C(C(=O)OC)C(c2cc(Br)ccc2O)c2sc(=O)[nH]c2S1 (stereo not drawn)	105.0	-1.61	-5.93*	-1.5	1.8
O=S(=O)(Nc1ccc(-c2cn3c(n2)SCC3)cc1)c1cc(F)ccc1F	101.0	x	x	-2.9	x
